# Screening results from PubChem.
# Rows were chosen to be rich in hits. Some 4.1% of all compounds tested hit in one or more screens of this group.
# UPR XBP1 act – activators of adaptive arm of unfolded protein response (XBP1). CHO-XBP1 luciferase reporter, IRE1-XBP1 UPR activation, luminescence; percent of tunicamycin response, DMSO as zero. activation, % at 20 µM. hit rate 0.33% among 330,000. AID 463104;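 active means versus positive control, 20 µM dose yields 30% or more activation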;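 further: 100% = tunicamycin at 10 µg/mL and 0% = DMSO only wells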
#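 assay system = CHO-XBP1 luciferase reporter cells | amount = 1000 cells/well | buffer or medium = F12 plus 10% FBS | compound dosing = single point, 20 µM final compound, 1% DMSO | incubation = 16-18 h cell attachment at 37 °C, then 6 h compound exposure | detection = Steady-Glo luminescence read | controls = tunicamycin 10 µg/mL and vehicle-only wells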
# UPR CHOP act – apoptotic UPR (CHOP) activation; CHO-CHOP luciferase reporter, luminescence; percent of tunicamycin response over DMSO baseline; activation, % at 10 µM; hit rate 0.34% among 330,000; AID 449763;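 active means at 10 µM dose, activation of 40% or more, normalized to positive control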;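 further: 100% = tunicamycin at 10 µg/mL and 0% = DMSO alone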
#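 System: CHO-CHOP luciferase reporter cell line | Buffer or medium: F12 medium containing 10% fetal bovine serum | Doses: One dose, 10 µM in 0.5% DMSO | Times: 6 h compound exposure at 37 °C after overnight seeding | Signal: Luciferase luminescence | Read-out: % activation vs tunicamycin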
# UBC13 inh – inhibitors of human UBC13 polyubiquitin chain formation | TR-FRET | inhibition, % at 20 µM | hit rate 0.47% among 330,000 | AID 485273; in the data active means inhibition above about 45%, passing the limit was not always enough
# Mdm2 MdmX PPI – human Mdm2/MdmX binding inhibition | O15151+Q00987 | SaOS-2 split-luciferase Mdm2/MdmX complementation, luminescence | inhibition, % at 8 µM | hit rate 3% among 330,000 | AID 485346;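 active means inhibition of at least 50% at 8 µM in the primary screen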
# Target sequence (O15151 whole entry, looked up): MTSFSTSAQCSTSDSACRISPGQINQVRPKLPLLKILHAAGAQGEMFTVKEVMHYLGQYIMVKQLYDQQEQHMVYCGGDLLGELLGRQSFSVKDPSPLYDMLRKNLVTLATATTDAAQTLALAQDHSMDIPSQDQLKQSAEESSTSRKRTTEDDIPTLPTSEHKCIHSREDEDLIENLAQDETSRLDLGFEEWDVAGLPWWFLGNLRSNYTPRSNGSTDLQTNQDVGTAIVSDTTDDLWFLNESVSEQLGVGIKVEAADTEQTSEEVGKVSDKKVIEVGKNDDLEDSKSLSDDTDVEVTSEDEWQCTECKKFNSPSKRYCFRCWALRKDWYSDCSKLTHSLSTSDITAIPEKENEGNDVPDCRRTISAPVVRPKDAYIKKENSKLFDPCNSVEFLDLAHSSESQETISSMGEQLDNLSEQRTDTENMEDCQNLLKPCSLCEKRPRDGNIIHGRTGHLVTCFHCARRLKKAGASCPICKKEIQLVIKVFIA
# Target sequence (Q00987 whole entry, looked up): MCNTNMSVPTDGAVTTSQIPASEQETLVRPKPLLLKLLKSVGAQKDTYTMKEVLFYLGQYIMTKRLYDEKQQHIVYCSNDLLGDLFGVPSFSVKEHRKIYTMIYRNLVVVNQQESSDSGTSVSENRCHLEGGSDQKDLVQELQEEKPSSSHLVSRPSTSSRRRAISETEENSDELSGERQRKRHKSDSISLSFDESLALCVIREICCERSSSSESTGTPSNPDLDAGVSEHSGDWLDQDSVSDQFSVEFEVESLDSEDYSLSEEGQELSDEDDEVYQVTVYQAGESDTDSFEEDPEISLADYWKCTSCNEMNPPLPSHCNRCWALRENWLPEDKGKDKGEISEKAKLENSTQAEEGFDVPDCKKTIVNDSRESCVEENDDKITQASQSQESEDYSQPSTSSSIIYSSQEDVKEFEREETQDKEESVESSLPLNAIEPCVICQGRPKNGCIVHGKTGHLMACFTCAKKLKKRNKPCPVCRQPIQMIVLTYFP
# Apaf1 inhib – inhibitors of human Apaf-1 apoptosome; AID 489030; O14727; reconstituted apoptosome caspase-3 activity, DEVD-Rh110 fluorescence; hit rate 0.71% among 330,000; inhibition, % at 20 µM; active means inhibition of at least 40% at 20 µM;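 further: plate controls were DMSO wells for no effect and DEVD-CHO caspase inhibitor wells for full effect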
#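 Material: reconstituted apoptosome with Apaf-1, cytochrome c, caspase-9, procaspase-3, dATP. Technique: Rh110 fluorescence intensity. Buffer or medium: pH 7.5 Hepes buffer with CHAPS, BSA, DTT. Times: 30 min plus 50 min, RT.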
# Mdm2-MdmX conf – confirmation of human Mdm2/MdmX interaction inhibitors. shares compounds with Mdm2 MdmX PPI. inhibition, % at 8 µM. Mdm2-MdmX binding, luminescent assay. AID 489028. hit rate 55% among 10,000; in the data active means inhibition above about 40%
# Full FLuc ctr – full-length luciferase inhibition in Mdm2/MdmX counter-screen. SaOS-2 full-length luciferase counterscreen, luminescence. inhibition, % at 8 µM. shares compounds with Mdm2 MdmX PPI. AID 504607. hit rate 77% among 6,200;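 active means mean inhibition at 8 µM reaching about 37%, which flags the compound as non-specific, limit read from the data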;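 further: p53-null SaOS-2 cells with luciferase driven by a doxycycline-inducible promoter; compound on cells about two nights before reading with doxycycline added after day one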
# Starred values were filed as active, the others as inactive; i = inactive; . = no result given.
SMILES,UPR XBP1 act,UPR CHOP act,UBC13 inh,Mdm2 MdmX PPI,Apaf1 inhib,Mdm2-MdmX conf,Full FLuc ctr
O=C1CCCN1CCC1CCN(C2CC(=O)N(c3ccc(Cl)cc3)C2=O)CC1 (stereo unspecified),-6.4,-0.9,2.8,16.4,-3.8,.,.
CC(C(=O)Nc1ccccc1C#N)N1C(=O)NC2(CCCCCC2)C1=O (stereo unspecified),1.2,0.7,-2.8,3.6,0.1,.,.
CC(NC(=O)Nc1nnc(C(F)(F)F)s1)(C(F)(F)F)C(F)(F)F,0.1,7.9,-4.7,94.6*,3.2,58.8*,32.9
Cc1cccc(Cn2ncc(Cl)c(Cl)c2=O)c1,4.2,19.1,2.5,100.2*,16.8,84.0*,51.1*
COc1cccc(CN(C)C(=O)c2cc(-c3cccs3)nc3ccccc23)c1,0.1,1.1,17.7,58.2*,28.3,42.6*,60.9*
CCOC(=O)C1(CCc2ccccc2)CCN(C(=O)CN2CCOC2=O)CC1,7.5,0.0,2.3,5.1,0.2,.,.
Cn1ccsc1=NC(=O)c1ccc(S(C)(=O)=O)c([N+](=O)[O-])c1,-2.8,8.0,-9.9,50.8*,-2.1,23.1,.
Cc1ccc(C)c(N(CC(=O)NCc2ccco2)C(=O)CCC(=O)Nc2nccs2)c1,-2.1,0.5,3.0,-6.0,11.5,.,.
CCOc1ccc2[nH]c(=O)c(CN(CCN3CCCC3)C(=S)Nc3ccccc3OCC)cc2c1,1.5,3.5,17.9,100.3*,-3.1,16.6,.
Cc1ccc(S(=O)(=O)CCc2nnc(N)s2)cc1C,-1.9,-1.6,-0.8,29.2,-9.9,.,.
COc1ccc(CCN(C)Cc2c(O)ccc3ccccc23)cc1OC,1.4,2.0,-7.9,20.9,5.8,.,.
CC1CCCCC1Nc1nc2ccc(Cl)cc2n2cnnc12 (stereo unspecified),-1.3,3.8,0.4,32.0,24.8,.,.
CS(=O)(=O)N1CCN(C2CCN(Cc3ccccc3)CC2)CC1,-1.1,1.5,6.1,-34.1,-3.0,.,.
CCOC(=O)/C=c1\s/c(=C\c2ccc(-c3ccccc3)cc2)c(=O)n1CC(=O)NCc1ccc2c(c1)OCO2,1.1,2.2,-24.1,83.8*,16.3,9.3,.
Nc1ncnc2c1ncn2CCOc1ccccc1,5.1,1.2,19.5,59.2*,-2.3,6.8,.
Cc1nn2cnnc2c(C)c1Cc1ccc(Cl)cc1,0.1,-0.9,0.7,-9.4,4.7,.,.
COc1cc(C#Cc2c(-c3cncn3C)n(C)c3ccc(-c4ccc(OC)nc4)cc23)cc(OC)c1,5.3,6.3,34.8,68.8*,36.8,36.1,58.0*
COc1ccc(/C=c2/sc3n(c2=O)C(c2ccccc2OC)C2=C(N=3)c3ccccc3CC2)cc1O (stereo unspecified),2.4,2.9,-27.8,69.6*,-1.3,87.0*,29.6
Cc1ccccc1-c1nnn(CC(=O)N(C)CC(=O)Nc2ccccc2C(F)(F)F)n1,-2.2,-2.8,0.2,-1.8,4.3,.,.
CCOC(=O)c1[nH]cnc1C(=O)N1CCC(C)CC1,-3.7,3.6,-2.4,19.8,-5.9,.,.
C[C@H](CO)N1C[C@H](C)[C@@H](CN(C)C(=O)Nc2ccc3c(c2)OCO3)Oc2c(NC(=O)Nc3ccc(C(F)(F)F)cc3)cccc2C1=O,8.5,10.6,20.2,79.8*,14.7,69.1*,68.2*
CC(=O)c1ccc(NC(=O)C(C)N2CCN(C/C=C/c3ccccc3)CC2)cc1 (stereo unspecified),-1.4,-0.4,3.0,26.7,8.6,.,.
CCOC(=O)c1c(NC(=S)N2CCCCC2)sc2c1CCN(C(=O)OCC)C2,17.9,3.3,1.7,72.0*,-4.5,14.7,.
COc1ccc(NC(=O)CN2CCN(C3c4ccccc4-c4ccccc43)CC2)c(OC)c1,-3.7,5.5,6.0,94.4*,26.1,20.7,.
O=C(Nc1cccc2c1CCCC2)c1ccc(Cl)c([N+](=O)[O-])c1,-4.0,1.4,-0.7,55.9*,5.4,26.9,.
SMILES,UPR XBP1 act,UPR CHOP act,UBC13 inh,Mdm2 MdmX PPI,Apaf1 inhib,Mdm2-MdmX conf,Full FLuc ctr
Cc1c(C(=O)N/N=C/c2ccccc2)[nH]c2ccc(Cl)cc12,6.3,4.1,-12.2,57.5*,4.8,51.2*,59.3*
O=C(N/N=C/c1ccc(O)cc1)c1cccc(C(F)(F)F)c1,-0.9,-2.3,3.4,-14.5,0.8,.,.
Cc1cc(C)n2cc(COc3ccc4ccccc4c3)nc2n1,-0.3,4.0,8.6,-217.6,0.0,.,.
CCOc1ccc(NC(=O)Nc2c(C)n(C)n(-c3ccccc3)c2=O)cc1,-7.0,-0.1,1.5,19.7,-3.1,.,.
CCCC(=O)Nc1nc2ccc(NC(=O)c3ccccc3F)cc2s1,6.1,3.6,13.4,54.9*,-8.2,55.5*,73.7*
O=c1cc(Nc2ccc3c(c2)OCCO3)[nH]c(=O)n1C1CCCCC1,1.4,4.6,-6.5,54.8*,-13.0,52.9*,57.8*
COc1cccc2c(N/N=C/c3ccccc3)cc(C)nc12,-3.7,0.9,-2.6,17.3,10.6,.,.
Cc1ccc2[nH]c(C)c(/C=C/c3cc[n+](C)cc3)c2c1,-2.8,-1.0,i,74.1*,12.3,67.3*,53.6*
COc1ccc(NC(=O)N(C)C[C@H]2Oc3c(NC(=O)Nc4ccc(C(F)(F)F)cc4)cccc3C(=O)N([C@H](C)CO)C[C@@H]2C)cc1,4.0,6.4,26.8,60.1*,10.9,43.0*,69.4*
OC(CNc1ccccc1)Cn1ccc2ccccc21 (stereo unspecified),-3.1,0.2,3.1,5.7,4.1,.,.
CN(C)CCn1c2ccccc2c2nc3ccc([N+](=O)[O-])cc3cc21,8.4,-0.4,-4.9,100.3*,-2.9,83.6*,59.7*
O=C(N/N=C/c1ccc([N+](=O)[O-])o1)c1cc(-c2ccncc2)nc2ccccc12,1.4,2.7,19.2,61.6*,16.0,52.5*,43.5*
COc1ccc(CC(=O)Nc2ccc(-c3noc(-c4cc(OC)c(OC)c(OC)c4)n3)cc2)cc1,4.3,4.1,13.3,50.0*,-11.5,51.5*,79.3*
Cc1nc2ncccn2c1-c1csc(Nc2ccc(O)cc2)n1,-1.6,0.3,4.2,71.7*,14.3,68.4*,66.1*
Cc1ccc(C)c(NC(=S)c2ccc3ccccc3n2)c1,1.8,4.1,7.7,-157.6,11.6,.,.
O=C(CSc1ccc(-c2ccccn2)nn1)Nc1ccc(F)c(F)c1,-1.6,2.8,-15.6,67.4*,30.6,43.3*,55.2*
CCc1sc(C(=O)Nc2nc(-c3ccccn3)cs2)cc1C,4.8,0.6,-30.2,64.3*,9.0,40.3*,37.0*
